Source: ChEMBL document CHEMBL4818995, “Dual nicotinamide phosphoribosyltransferase and epidermal growth factor receptor inhibitors for the treatment of cancer” (Eur J Med Chem, 2021)

How the values were obtained:
[1] = target: Epidermal growth factor receptor (Homo sapiens, UniProt P00533); experiment: Inhibition of N-terminal GST-tagged human recombinant EGFR cytoplasmic domain (668 to 1210 residues) expressed in baculovirus expression system by Z'-LYTE kinase assay
[2] = target: Epidermal growth factor receptor (Homo sapiens, UniProt P00533, T790M); experiment: Inhibition of N-terminal GST-tagged human recombinant EGFR T790M mutant (668 to 1210 residues) expressed in baculovirus expression system by Z'-LYTE kinase assay
[3] = target: Epidermal growth factor receptor (Homo sapiens, UniProt P00533, L861Q); experiment: Inhibition of N-terminal GST-tagged human recombinant EGFR L861Q mutant (668 to 1210 residues) expressed in baculovirus expression system by Z'-LYTE kinase assay
[4] = target: Epidermal growth factor receptor (Homo sapiens, UniProt P00533, L858R); experiment: Inhibition of N-terminal GST-tagged human recombinant EGFR L858R mutant (668 to 1210 residues) expressed in baculovirus expression system by Z'-LYTE kinase assay
[5] = tested on: Huh-7; experiment: Antiproliferative activity against human Huh-7 cells assessed as inhibition of cell growth after 72 hrs by CCK8 assay; type: functional, cell-based
Summary of the method: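 Cells kept in RPMI or DMEM with 10% FBS and 1% penicillin/streptomycin, 37 °C, 5% CO2. Plated at 400-800 cells/well, treated with a range of test concentrations or vehicle for 72 h. CCK8 reagent added, absorbance read at 450 nm.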

[6] = tested on: NCI-H1975; experiment: Antiproliferative activity against human NCI-H1975 cells harboring EGFR L858R/T790M double mutant assessed as inhibition of cell growth; type: functional
[7] = Toxicity in BALB/c nude mouse xenografted with human NCI-H1975 cells assessed as changes in body weight at 60 mg/kg, iv administered 5 days a week for 3 weeks; type: organism-based; details: in vivo, 504 h
Summary of the method: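 Female BALB/c nude mice aged 4-6 weeks, H1975 cells (3 × 10^6 in 0.1 ml RPMI-1640) implanted subcutaneously in the right flank. At day 12, tumors ~150 mm3, mice grouped n=6. […] Test agent in 5% ethanol/5% DMSO/10% Cremophor EL/80% saline at 60 mg/kg i.v. five times weekly. Vehicle group received i.v. vehicle. Tumor and body weight recorded daily by caliper; TV = width² × length × 0.5. Mean ± SD, Student's t-test.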

[8] = tested on: K562; experiment: Antiproliferative activity against human K562 cells assessed as inhibition of cell growth after 72 hrs by CCK8 assay; details: K562, 72 h
[9] = tested on: MCF7; experiment: Antiproliferative activity against human MCF-7 cells assessed as inhibition of cell growth after 72 hrs by CCK8 assay; details: MCF7, 72 h

Sequence of Epidermal growth factor receptor (Homo sapiens, UniProt P00533, L861Q) (P00533 25-1210 L861Q limits assumed): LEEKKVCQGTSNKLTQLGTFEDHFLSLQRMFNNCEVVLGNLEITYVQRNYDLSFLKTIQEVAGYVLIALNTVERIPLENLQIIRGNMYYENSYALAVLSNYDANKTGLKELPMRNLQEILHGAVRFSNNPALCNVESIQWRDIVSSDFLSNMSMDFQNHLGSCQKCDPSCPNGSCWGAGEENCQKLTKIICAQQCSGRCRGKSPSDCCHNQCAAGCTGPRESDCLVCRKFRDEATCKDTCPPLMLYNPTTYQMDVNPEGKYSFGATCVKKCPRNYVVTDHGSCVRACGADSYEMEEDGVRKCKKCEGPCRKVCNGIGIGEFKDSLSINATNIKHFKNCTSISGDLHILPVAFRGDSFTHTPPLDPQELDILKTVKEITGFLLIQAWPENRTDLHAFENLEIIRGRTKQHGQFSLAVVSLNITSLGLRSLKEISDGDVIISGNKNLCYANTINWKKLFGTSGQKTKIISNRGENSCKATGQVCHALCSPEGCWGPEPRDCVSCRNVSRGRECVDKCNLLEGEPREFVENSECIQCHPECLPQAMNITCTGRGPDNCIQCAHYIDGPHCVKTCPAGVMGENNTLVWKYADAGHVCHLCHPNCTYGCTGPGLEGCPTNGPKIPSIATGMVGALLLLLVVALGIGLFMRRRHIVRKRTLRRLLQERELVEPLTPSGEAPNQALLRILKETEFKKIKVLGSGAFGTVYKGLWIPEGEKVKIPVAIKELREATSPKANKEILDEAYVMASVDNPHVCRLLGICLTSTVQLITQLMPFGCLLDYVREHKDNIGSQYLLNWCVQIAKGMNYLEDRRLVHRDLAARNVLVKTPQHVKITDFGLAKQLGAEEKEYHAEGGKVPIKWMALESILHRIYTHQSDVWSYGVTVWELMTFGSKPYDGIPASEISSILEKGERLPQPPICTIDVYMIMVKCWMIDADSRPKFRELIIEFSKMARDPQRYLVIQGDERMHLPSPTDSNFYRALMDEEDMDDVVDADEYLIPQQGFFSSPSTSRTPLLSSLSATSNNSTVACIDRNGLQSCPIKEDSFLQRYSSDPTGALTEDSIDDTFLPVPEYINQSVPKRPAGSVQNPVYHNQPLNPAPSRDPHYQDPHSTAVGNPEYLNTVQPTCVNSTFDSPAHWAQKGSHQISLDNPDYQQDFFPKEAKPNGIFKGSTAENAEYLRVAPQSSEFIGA
Sequence of Epidermal growth factor receptor (Homo sapiens, UniProt P00533, T790M) (P00533 25-1210 T790M limits assumed): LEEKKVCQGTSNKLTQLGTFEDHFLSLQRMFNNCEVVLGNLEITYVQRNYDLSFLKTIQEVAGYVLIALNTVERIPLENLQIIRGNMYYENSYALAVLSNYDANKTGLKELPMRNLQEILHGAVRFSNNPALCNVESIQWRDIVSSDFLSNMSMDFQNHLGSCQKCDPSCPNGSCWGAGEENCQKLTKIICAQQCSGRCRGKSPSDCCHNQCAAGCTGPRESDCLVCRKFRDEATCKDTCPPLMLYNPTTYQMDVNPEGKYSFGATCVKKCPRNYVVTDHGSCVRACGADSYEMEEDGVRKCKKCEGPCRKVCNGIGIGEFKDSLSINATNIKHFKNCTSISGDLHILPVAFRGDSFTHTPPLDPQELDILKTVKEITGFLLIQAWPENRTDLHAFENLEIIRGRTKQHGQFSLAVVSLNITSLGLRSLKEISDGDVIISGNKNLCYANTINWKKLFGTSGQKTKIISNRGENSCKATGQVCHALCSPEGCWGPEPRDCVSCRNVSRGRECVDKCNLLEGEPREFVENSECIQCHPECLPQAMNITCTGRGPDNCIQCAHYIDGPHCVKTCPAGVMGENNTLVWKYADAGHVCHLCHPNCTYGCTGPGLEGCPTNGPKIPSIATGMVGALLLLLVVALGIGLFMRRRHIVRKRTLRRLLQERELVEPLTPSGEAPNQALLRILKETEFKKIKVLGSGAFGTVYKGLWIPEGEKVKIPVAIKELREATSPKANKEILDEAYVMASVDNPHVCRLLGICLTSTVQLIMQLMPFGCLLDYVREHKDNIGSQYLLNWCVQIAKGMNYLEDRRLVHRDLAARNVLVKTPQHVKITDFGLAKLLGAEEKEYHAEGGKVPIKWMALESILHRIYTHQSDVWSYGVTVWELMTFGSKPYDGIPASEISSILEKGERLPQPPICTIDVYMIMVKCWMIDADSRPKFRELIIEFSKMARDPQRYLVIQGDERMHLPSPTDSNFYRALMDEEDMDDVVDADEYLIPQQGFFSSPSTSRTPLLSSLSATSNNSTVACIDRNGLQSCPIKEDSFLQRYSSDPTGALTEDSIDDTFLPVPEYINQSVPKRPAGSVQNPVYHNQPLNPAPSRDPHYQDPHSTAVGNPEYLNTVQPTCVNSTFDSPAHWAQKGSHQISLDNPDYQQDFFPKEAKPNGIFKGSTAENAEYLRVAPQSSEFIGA
Sequence of Epidermal growth factor receptor (Homo sapiens, UniProt P00533) (P00533 whole entry, the tested form may be a part): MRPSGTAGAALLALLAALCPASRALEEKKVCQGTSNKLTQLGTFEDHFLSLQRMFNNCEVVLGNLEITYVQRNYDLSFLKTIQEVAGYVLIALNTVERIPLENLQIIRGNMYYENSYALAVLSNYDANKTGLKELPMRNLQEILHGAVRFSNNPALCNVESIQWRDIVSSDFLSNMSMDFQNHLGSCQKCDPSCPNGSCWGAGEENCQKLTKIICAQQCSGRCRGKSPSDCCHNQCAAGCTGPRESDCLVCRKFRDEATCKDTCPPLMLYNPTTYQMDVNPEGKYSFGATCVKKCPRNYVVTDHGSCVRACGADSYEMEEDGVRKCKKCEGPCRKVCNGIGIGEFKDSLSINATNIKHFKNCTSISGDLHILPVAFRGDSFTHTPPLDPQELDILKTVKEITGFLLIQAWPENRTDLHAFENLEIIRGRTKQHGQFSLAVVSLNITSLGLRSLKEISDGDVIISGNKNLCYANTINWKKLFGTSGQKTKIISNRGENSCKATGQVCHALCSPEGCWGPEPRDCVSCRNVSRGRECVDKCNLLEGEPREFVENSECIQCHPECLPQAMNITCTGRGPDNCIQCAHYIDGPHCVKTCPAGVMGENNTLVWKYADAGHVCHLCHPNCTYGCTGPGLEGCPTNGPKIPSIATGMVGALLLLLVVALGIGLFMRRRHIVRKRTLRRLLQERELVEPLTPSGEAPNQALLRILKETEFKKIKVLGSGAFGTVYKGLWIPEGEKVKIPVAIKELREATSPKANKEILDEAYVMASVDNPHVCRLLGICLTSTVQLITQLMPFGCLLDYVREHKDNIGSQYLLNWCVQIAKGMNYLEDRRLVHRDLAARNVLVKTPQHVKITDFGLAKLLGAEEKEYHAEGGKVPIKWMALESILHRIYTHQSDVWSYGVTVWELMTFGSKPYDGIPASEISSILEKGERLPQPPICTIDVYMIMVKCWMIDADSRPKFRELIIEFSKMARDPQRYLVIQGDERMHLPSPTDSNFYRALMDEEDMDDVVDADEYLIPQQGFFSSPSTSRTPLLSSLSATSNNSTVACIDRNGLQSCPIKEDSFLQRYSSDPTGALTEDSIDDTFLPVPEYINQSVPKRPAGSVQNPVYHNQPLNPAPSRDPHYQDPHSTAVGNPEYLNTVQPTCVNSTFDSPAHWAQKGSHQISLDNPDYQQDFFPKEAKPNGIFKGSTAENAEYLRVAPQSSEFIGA
Sequence of Epidermal growth factor receptor (Homo sapiens, UniProt P00533, L858R) (P00533 25-1210 L858R limits assumed): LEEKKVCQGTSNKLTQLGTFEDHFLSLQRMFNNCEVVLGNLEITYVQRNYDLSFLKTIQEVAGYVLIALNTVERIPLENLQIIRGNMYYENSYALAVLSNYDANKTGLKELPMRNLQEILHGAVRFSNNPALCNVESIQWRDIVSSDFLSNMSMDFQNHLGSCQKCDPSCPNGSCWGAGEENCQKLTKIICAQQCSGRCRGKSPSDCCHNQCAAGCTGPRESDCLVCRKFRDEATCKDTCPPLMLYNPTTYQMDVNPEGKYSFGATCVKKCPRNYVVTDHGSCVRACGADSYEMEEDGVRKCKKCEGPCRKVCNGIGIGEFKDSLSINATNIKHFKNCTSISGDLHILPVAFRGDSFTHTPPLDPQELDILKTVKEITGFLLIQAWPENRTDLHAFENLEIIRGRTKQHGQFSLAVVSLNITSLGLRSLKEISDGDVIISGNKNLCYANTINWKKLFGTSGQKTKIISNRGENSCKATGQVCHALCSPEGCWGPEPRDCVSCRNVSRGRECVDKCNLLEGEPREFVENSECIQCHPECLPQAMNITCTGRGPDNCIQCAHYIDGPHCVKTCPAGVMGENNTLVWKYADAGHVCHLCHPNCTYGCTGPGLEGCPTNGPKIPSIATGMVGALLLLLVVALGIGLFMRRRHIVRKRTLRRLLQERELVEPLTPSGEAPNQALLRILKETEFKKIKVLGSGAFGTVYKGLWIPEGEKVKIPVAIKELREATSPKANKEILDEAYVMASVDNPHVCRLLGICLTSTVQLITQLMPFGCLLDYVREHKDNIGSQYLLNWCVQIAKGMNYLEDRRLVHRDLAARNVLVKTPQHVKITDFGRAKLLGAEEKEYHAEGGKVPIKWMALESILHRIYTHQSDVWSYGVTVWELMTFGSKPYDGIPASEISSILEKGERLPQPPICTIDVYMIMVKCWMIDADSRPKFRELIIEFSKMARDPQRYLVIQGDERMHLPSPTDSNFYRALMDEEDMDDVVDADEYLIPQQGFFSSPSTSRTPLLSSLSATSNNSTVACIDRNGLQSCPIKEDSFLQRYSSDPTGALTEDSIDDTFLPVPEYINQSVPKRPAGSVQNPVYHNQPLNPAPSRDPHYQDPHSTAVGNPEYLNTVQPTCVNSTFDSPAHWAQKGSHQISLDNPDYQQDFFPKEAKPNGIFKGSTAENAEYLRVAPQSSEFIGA

Row | SMILES | IC50 [1] | IC50 [2] | IC50 [3] | IC50 [4] | GI50 [5] | GI50 [6] | Activity [7] | GI50 [8] | GI50 [9]
1 | C#Cc1cccc(Nc2ncnc3cc(OC)c(OCCCCCN/C(=N\C#N)Nc4ccncc4)cc23)c1 | 0.23 nM | 153 nM | 0.26 nM | 0.26 nM | 1.64 nM | 78.3 nM | Non-Toxic | 38 nM | 0.1 nM
2 | C#Cc1cccc(Nc2ncnc3cc(OC)c(OCCCCCN/C(=N\C#N)Nc4cccnc4)cc23)c1 | 0.52 nM | 228 nM | 0.46 nM | 0.41 nM | 62.9 nM |  |  | 175 nM | 0.98 nM
3 | C#Cc1cccc(Nc2ncnc3cc(OC)c(OCCCCCCCN/C(=N\C#N)Nc4cccnc4)cc23)c1 | 0.538 nM | 448 nM | 0.49 nM | 0.48 nM | 9.94 nM |  |  | 42.1 nM | 0.63 nM
4 | C#Cc1cccc(Nc2ncnc3cc(OC)c(OCCCCCCN/C(=N\C#N)Nc4ccncc4)cc23)c1 | 0.35 nM | 323 nM | 0.36 nM | 0.32 nM | 1.87 nM |  |  | 7.47 nM | 0.15 nM
5 | C#Cc1cccc(Nc2ncnc3cc(OC)c(OCCCCCCCN/C(=N\C#N)Nc4ccncc4)cc23)c1 | 0.473 nM | 581 nM | 0.55 nM | 0.46 nM | 1.81 nM |  |  | 50.9 nM | 0.21 nM
6 | C#Cc1cccc(Nc2ncnc3cc(OC)c(OCCCCCCN/C(=N\C#N)Nc4cccnc4)cc23)c1 | 0.32 nM | 326 nM | 0.38 nM | 0.38 nM |  |  |  | 24.6 nM | 0.16 nM
7 | CC(=O)O[C@H]1C(=O)[C@@]2(C)[C@H]([C@H](OC(=O)c3ccccc3)[C@]3(O)C[C@H](OC(=O)[C@H](O)[C@@H](NC(=O)c4ccccc4)c4ccccc4)C(C)=C1C3(C)C)[C@]1(OC(C)=O)CO[C@@H]1C[C@@H]2O [PACLITAXEL] |  |  |  |  | 7.41 nM |  |  | 2.76 nM | 4.85 nM
